NCF1 inh: p47phox/p22phox peptide binding inhibitors, primary screen, biochemical, uHTS, NADPH oxidase regulatory subunit. fluorescence polarization, 2 h. inhibition, % at 24.7 µM. actives 0.53% (n = 220,000). Neutrophil cytosol factor 1 (Homo sapiens), P14598;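 active = inhibition above about 30%, limit read from the data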;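 also: 0% = p47phox with labelled peptide and 100% = labelled peptide alone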
Target sequence (P14598 whole entry, looked up): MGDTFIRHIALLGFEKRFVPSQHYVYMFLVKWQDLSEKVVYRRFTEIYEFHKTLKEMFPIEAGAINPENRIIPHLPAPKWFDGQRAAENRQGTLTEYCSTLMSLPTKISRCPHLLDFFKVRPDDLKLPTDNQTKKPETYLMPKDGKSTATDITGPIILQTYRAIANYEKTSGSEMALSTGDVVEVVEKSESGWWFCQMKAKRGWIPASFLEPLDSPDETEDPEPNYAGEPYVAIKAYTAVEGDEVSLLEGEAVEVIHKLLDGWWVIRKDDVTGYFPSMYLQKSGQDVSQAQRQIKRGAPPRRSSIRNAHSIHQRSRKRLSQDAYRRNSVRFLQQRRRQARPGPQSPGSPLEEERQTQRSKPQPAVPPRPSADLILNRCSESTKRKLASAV
ROMK mod: ROMK potassium channel modulators, primary screen, cell-based, thallium flux, MLSMR library. ATP-sensitive inward rectifier potassium channel 1 (Homo sapiens), P48048. actives 2% (n = 130,000). Tet-inducible ROMK, thallium flux fluorescence; actives lie on both sides. AID 1918, 2009. B-score at 10 µM;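 active = signal ratio slope over the read window, or its plate-corrected B-score, at least 3 SD from the plate mean, either direction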;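 also: B-score of the F/F0 ratio slope over 7 to 12 s after thallium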
WT yeast gro inh: growth inhibition of WT strain, primary screen, mitochondrial fusion inhibitor project, WT and mutant strains, chemical genetic; mitochondrial fusion phenotypic screen; inhibition, % at 10 µM; actives 2.1% (n = 190,000); in the data active = inhibition above about 58%; tested in S. cerevisiae
KCC2 mod: KCC2 cotransporter modulators, thallium flux, primary screen, cell-based, HEK293 KCC2, FluoZin-2 fluorescence, MLSMR; Solute carrier family 12 member 5 (Homo sapiens), Q9H2X9; KCC2 cells, thallium flux FluoZin-2 fluorescence; B-score of Tl+ flux slope (higher = more flux/activation; lower = inhibition) at 10 µM; actives 2.2% (n = 190,000);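 active = thallium flux slope and its plate-corrected score both differing from the plate sample mean at a set confidence after two filtering rounds, in either direction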;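 also: slope of fluorescence scaled to starting intensity during 10 to 20 s after thallium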
RBBP9 inh: human RBBP9 inhibitors, primary screen, biochemical, fluorescence polarization, FP-Rh probe, HTS | Serine hydrolase RBBP9 (Homo sapiens), O75884 | recombinant RBBP9 | inhibition, % at 7.94 µM | actives 0.2% (n = 220,000);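 active = inhibition above the campaign mean of all tested compounds plus 3 SD, cut at about 14% in these data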;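 also: plate controls were DMSO wells with RBBP9 for no effect and wells lacking RBBP9 protein for full effect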
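Test system: recombinant human RBBP9; Timing: 30 min then 45 min, 25 °C; Detection: fluorescence polarization; Control set: RBBP9 with DMSO as uninhibited control, no-protein wells as full inhibition; Compound dosing: one concentration, 7.94 µM nominal, 0.794% DMSO; Probe or stimulus: FP-Rh activity-based probe, 375 nM before mixing.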
14-3-3 Bad PPI: inhibitors of 14-3-3 zeta/Bad binding, primary screen, biochemical, TR-FRET, bovine 14-3-3 zeta | 14-3-3 protein zeta/delta (Bos taurus), P63103 | TR-FRET 14-3-3zeta/Dy647-pBad peptide displacement, 1 h | inhibition, % at 21.7 µM | actives 0.71% (n = 220,000) | AID 781, 2007;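 active = inhibition above about 70%, limit read from the data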;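 also: 0% = full 14-3-3 plus peptide FRET controls and 100% = background without 14-3-3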
Target sequence (P63103 whole entry, looked up): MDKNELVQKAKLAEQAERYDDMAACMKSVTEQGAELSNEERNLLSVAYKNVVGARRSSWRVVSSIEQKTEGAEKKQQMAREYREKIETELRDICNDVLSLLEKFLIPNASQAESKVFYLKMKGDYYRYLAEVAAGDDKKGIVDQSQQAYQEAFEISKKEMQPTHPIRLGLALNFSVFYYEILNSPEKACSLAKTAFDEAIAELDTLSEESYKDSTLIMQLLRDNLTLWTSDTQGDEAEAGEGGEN
The depositor's hits bear a star. Only some compounds are listed: those with a hit (about 5.8% of all), similar ones and a draw of the others.

Screening Cc1ccccc1OCCSCc1nc2ccccc2[nH]1 returned NCF1 inh -25.4, ROMK mod 0.191, WT yeast gro inh 74.6*, KCC2 mod 0.129, RBBP9 inh -11.7 and 14-3-3 Bad PPI 1.9.
Screening Cc1cccc2sc(N(CCCN(C)C)C(=O)CN3C(=O)c4ccccc4C3=O)nc12 returned NCF1 inh -5.7, ROMK mod 0.00264, WT yeast gro inh 38.1, KCC2 mod -0.0714, RBBP9 inh -0.2 and 14-3-3 Bad PPI 34.3.
`O=C(Cc1cnc2ncnn2c1)N1CCc2c([nH]c3ccccc23)C1c1ccccc1F` (centres undefined) gave NCF1 inh -8.3, ROMK mod -0.357, WT yeast gro inh -4.3, KCC2 mod 0.0204, RBBP9 inh -8.6 and 14-3-3 Bad PPI 5.6.
Screening CC(C)OC(=O)c1cccc2c1C(=O)c1ccccc1-2 returned NCF1 inh 49.8*, KCC2 mod -1.66, RBBP9 inh -6.7 and 14-3-3 Bad PPI 1.2.
Screening Cc1csc(NC(=O)CSc2nc(C)cs2)n1 returned NCF1 inh -10.3, ROMK mod -0.259, WT yeast gro inh -9.6, KCC2 mod -0.0598, RBBP9 inh -1.2 and 14-3-3 Bad PPI 1.4.
CC1CN(Cc2ccccc2)c2ccccc2NC1=S (centres undefined) was read as NCF1 inh -10.7, ROMK mod -0.0192, WT yeast gro inh 67.4*, KCC2 mod -0.119, RBBP9 inh -4.1 and 14-3-3 Bad PPI -4.4.
CC(=O)c1ccc(NC(=O)CSc2ccc3nnc(-c4cccnc4)n3n2)cc1 was read as NCF1 inh 2.9, ROMK mod 0.13, WT yeast gro inh -35.3, KCC2 mod -0.0788, RBBP9 inh -7.7 and 14-3-3 Bad PPI -11.9.
For CCN(CC)c1ccc(NC(=O)c2ccccc2)cc1S(=O)(=O)Nc1ccccc1OC the results were NCF1 inh -13.5, WT yeast gro inh 18.5, KCC2 mod 0.158, RBBP9 inh -22.3 and 14-3-3 Bad PPI 13.9.
For CC(=O)NC(Cc1cccc(F)c1)C(=O)NC1CCN(C(=O)c2ccc(C)cc2)CC1 (centres undefined) the results were NCF1 inh 0.7, ROMK mod 1.12, WT yeast gro inh 1.4, KCC2 mod 0.302, RBBP9 inh -10.8 and 14-3-3 Bad PPI -5.1.
For CCCCCC(C)NC(=O)c1ccoc1C (centres undefined) the results were NCF1 inh -8.3, ROMK mod -0.56, WT yeast gro inh 78.1*, RBBP9 inh -9.7 and 14-3-3 Bad PPI 2.4.
Cc1noc(C)c1COC(=O)C(c1ccccc1)c1ccccc1 was read as NCF1 inh 2.4, ROMK mod -1.03, WT yeast gro inh 23.8, KCC2 mod -0.928, RBBP9 inh -4.0 and 14-3-3 Bad PPI -8.7.
Screening CCOc1ccc(C2C([N+](=O)[O-])=C(C)N(C)C(=O)N2C)cc1OC (centres undefined) returned NCF1 inh -0.8, ROMK mod -0.13, WT yeast gro inh -15.8, KCC2 mod 0.983, RBBP9 inh -14.2 and 14-3-3 Bad PPI -13.1.
O=C1C2C(C(=O)N1CCN1CCN(Cc3ccc([N+](=O)[O-])cc3)CC1)[C@H]1C=C[C@@H]2C1 (some centres undefined) was read as NCF1 inh 2.9, KCC2 mod -1.73, RBBP9 inh 2.9 and 14-3-3 Bad PPI -3.0.
For C=CC(=O)NC(NC(=O)C=C)c1ccccc1F the results were NCF1 inh -9.1, KCC2 mod -0.249, RBBP9 inh -0.2 and 14-3-3 Bad PPI -2.9.
Screening Cc1ccc(-c2cc(C(F)F)n3ncc(C(=O)N4CCc5ccccc5C4)c3n2)cc1 returned NCF1 inh -6.8, ROMK mod 5.82e-05, WT yeast gro inh 76.9*, KCC2 mod -0.342, RBBP9 inh -10.6 and 14-3-3 Bad PPI -13.9.
Screening COc1ccc(-c2c(C)nn(Cc3ccccc3)c2N)cc1 returned NCF1 inh -20.7, WT yeast gro inh 8.9, KCC2 mod 0.0384, RBBP9 inh -9.6 and 14-3-3 Bad PPI 85.9*.
Screening C/C(=N\O)c1ccc(Cl)c(Cl)c1 returned NCF1 inh -8.2, ROMK mod -0.119, KCC2 mod -0.032, RBBP9 inh -3.1 and 14-3-3 Bad PPI 2.5.
Screening O=C1NC(=O)/C(=C\c2ccc(O)cc2O)S1 returned NCF1 inh -16.5, ROMK mod -0.18, WT yeast gro inh -9.2, KCC2 mod 0.0261, RBBP9 inh -0.4 and 14-3-3 Bad PPI 86.5*.
For Clc1ccccc1-c1ccc(CN2CCN(c3ccccc3)CC2)o1 the results were NCF1 inh 9.0, ROMK mod 0.244, WT yeast gro inh 65.8*, KCC2 mod -0.341, RBBP9 inh 2.7 and 14-3-3 Bad PPI 73.3*.
Screening CCN(CC)CCN1C(=O)C(=O)/C(=C(/O)c2ccc(OC(C)C)cc2)C1c1cccs1 (centres undefined) returned NCF1 inh -5.4, KCC2 mod 0.502, RBBP9 inh 1.9 and 14-3-3 Bad PPI -2.1.
O=C(Nc1ccc(N2CCCC2)c(Cl)c1)c1ccc([N+](=O)[O-])o1 was read as NCF1 inh 8.9, ROMK mod 0.27, WT yeast gro inh 86.1*, KCC2 mod -1.02, RBBP9 inh -6.9 and 14-3-3 Bad PPI 7.8.
Screening C/C(=N\NC(=S)Nc1ccc(F)cc1)c1ccc2c(c1)OCCO2 returned NCF1 inh -7.8, WT yeast gro inh 31.2, KCC2 mod 48*, RBBP9 inh 0.7 and 14-3-3 Bad PPI -20.6.
Screening O=C(NC1CC1)c1cc(-c2ccco2)nc2ccccc12 returned NCF1 inh 19.0, ROMK mod 0.497, KCC2 mod 0.0134, RBBP9 inh 0.5 and 14-3-3 Bad PPI 83.1*.
For CNC(=S)Nc1cc(Cl)ccc1Oc1ccccc1 the results were NCF1 inh -0.6, ROMK mod -0.475, WT yeast gro inh -5.5, KCC2 mod 0.354, RBBP9 inh -4.2 and 14-3-3 Bad PPI -14.2.
Screening O=C(NCCO)Nc1ccc2nc(-c3ccco3)c(-c3ccco3)nc2c1 returned NCF1 inh -20.7, WT yeast gro inh -1.4, RBBP9 inh 15.1* and 14-3-3 Bad PPI 79.7*.
Screening Cc1nc(N2CCCCC2)c(C#N)c(C)c1[N+](=O)[O-] returned NCF1 inh 10.1, ROMK mod -0.758, WT yeast gro inh 18.3, KCC2 mod 0.465, RBBP9 inh 0.8 and 14-3-3 Bad PPI -24.5.
`Cc1csc(SC(C)c2nc3scc(-c4ccccc4)c3c(=O)[nH]2)n1` (centres undefined) gave NCF1 inh -19.4, KCC2 mod 0.338, RBBP9 inh 7.3 and 14-3-3 Bad PPI -0.2.

Screening results (PubChem)
